Activity calls are given as the source filed them.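 Rule for the calls, unless noted: active = fluorescence slope after compound addition differing from the mean of all tested samples at 99.7% confidence, mostly higher but some lower; inactive = the rest.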
Legend:
[1] = inhibitors of TNFa-induced NFkB p65 translocation, primary screen, imaging, HUVEC, MLSMR starter and 10KST1 sets (AID 438;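 active = inhibition above 20% together with a positive visual image hit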;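 note: compound added about 3h40 before a 20 min TNFalpha stimulation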;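 for inhibition: signal is the nuclear over cytoplasmic p65 intensity ratio per well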); settings: HUVEC TNFa-induced p65 nuclear translocation; cell count: measured here: nuclei count (cytotoxicity indicator), at 2.08 µM; inhibition: at 2 µM, stronger effect = higher value, 0% TNFa-plus-vehicle, 100% no-TNFa wells
[2] = inhibitors of mutant huntingtin aggregation, primary screen, imaging, exon1htt(103Q)mCFP cells, high-content imaging (AID 483;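 active = visual image review flags a hit and inhibition of aggregation exceeds 20%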;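 note: compound exposure lasted 3 days before fixation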;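 for nuclei count: percent of the per-plate median nuclei count of sample wells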); settings: exon1htt(103Q)mCFP cell line, aggregate imaging, at 2 µM; inhibition of aggregation: stronger effect = higher value; nuclei count: measured here: cell count, toxicity
[3] = inhibitors of E-selectin induction by TNFa, primary screen, imaging, HUVEC, immunofluorescence, MLSMR starter and 10KST1 sets (AID 487;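 active = visually confirmed hit in the image check and inhibition above 20%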;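 for inhibition: signal is fraction of cell area covered by stained E-selectin grains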;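 for nuclei count: 100% = median nuclei count of all wells on the same plate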); settings: HUVEC TNFalpha-induced E-selectin immunofluorescence imaging, at 2 µM; inhibition: stronger effect = higher value; nuclei count: measured here: cell number, toxicity
[4] = biological target: Voltage-gated potassium channel subunit beta-2 (Rattus norvegicus) (UniProt P62483); assay: KvBeta enzyme negative modulators, primary screen, biochemical, NADPH fluorescence (AID 622;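 active = fluorescence slope higher than the sample average by over 3 SD, cut at about -0.22 in these data, passing the limit was not always enough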;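 note: slope of raw intensity against log time taken from 70 to 1610 s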); settings: recombinant KvBeta, 4-cyanobenzaldehyde reduction, at 10 µM, stronger effect = higher value
[5] = biological target: Voltage-gated potassium channel subunit beta-2 (Rattus norvegicus) (UniProt P62483); assay: KvBeta positive modulators, primary screen, biochemical, NADPH fluorescence (AID 623;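 active = NADPH fluorescence slope more negative than the mean of all samples by about 3 SD, 99.7% confidence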;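 note: fluorescence intensity change per second fitted from 20 to 320 s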); settings: Recombinant KvBeta, NADPH fluorescence decrease slope, 10 min; at 10 µM; stronger effect = lower value
[6] = biological target: Muscarinic acetylcholine receptor M4 (Homo sapiens) (UniProt P08173); assay: compounds altering M4/GIRK thallium flux, either direction, primary screen, M4 allosteric agonist project, cell-based, HEK293 M4/GIRK, BTC-AM (AID 625); settings: at 10 µM, actives lie on both sides;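 note: thallium influx through GIRK channels coupled to M4 in HEK293 cells with BTC-AM dye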
Summary of the method: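 Material: HEK293 cells with M4 receptor and GIRK channels; Times: cells overnight at 37 °C, BTC-AM loading 1 h, reads 2 min total; Technique: kinetic BTC-AM fluorescence sampled at 1 Hz, 10 s pre-addition baseline; Read-out basis: slope over 15–24 s of trace normalized to starting intensity; Controls: carbachol positive, DMSO negative.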

[7] = inhibitors of Sendai virus-induced IRF3 signaling, primary screen, TLR/RLR signaling modifier project, cell-based, Sendai virus stimulus, luciferase, 10K MLSCN set (AID 602276;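 active = inhibition at or above 50% at 10 µM; inactive = inhibition below 50%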;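 note: firefly luciferase from ISG56 promoter only with Renilla not read in this screen; 0% = Sendai virus plus DMSO and 100% = medium plus DMSO without virus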); settings: HEK293 RL24 IRF3 luciferase reporter, at 10 µM, stronger effect = higher value
[8] = inhibitors of poly I:C-induced TLR3 signaling, primary screen, cell-based, poly I:C stimulus, luciferase, 10K MLSCN set (AID 602277;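 active = inhibition of the reporter signal at or above 50%; inactive = inhibition below 50%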); settings: HEK293-TLR3 RL24 IRF3 luciferase reporter, at 10 µM, stronger effect = higher value

Sequence of Muscarinic acetylcholine receptor M4 (Homo sapiens) (P08173 whole entry, looked up): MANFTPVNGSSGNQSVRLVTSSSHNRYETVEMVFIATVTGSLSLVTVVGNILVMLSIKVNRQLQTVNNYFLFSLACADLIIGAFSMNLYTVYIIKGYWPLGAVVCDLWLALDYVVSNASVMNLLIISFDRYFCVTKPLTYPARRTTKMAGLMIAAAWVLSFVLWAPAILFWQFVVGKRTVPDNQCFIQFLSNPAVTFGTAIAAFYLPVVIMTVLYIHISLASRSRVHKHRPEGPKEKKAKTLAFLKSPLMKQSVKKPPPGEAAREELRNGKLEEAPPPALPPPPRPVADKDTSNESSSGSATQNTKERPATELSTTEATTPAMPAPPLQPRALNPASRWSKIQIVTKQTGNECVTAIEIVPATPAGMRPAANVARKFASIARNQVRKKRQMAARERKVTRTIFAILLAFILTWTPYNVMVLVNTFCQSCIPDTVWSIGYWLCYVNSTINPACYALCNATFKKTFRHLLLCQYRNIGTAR
Sequence of Voltage-gated potassium channel subunit beta-2 (Rattus norvegicus) (P62483 whole entry, looked up): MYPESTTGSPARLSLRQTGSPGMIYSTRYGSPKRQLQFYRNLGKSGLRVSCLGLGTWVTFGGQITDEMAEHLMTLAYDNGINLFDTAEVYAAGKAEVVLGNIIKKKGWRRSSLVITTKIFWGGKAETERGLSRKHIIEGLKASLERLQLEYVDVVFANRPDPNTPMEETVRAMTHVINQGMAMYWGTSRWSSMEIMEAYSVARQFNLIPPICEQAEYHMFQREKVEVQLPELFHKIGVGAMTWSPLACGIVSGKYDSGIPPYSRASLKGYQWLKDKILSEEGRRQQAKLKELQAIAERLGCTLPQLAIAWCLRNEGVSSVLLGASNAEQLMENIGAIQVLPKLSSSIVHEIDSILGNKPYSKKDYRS

| SMILES | cell count [1] | inhibition [1] | inhibition of aggregation [2] | nuclei count [2] [%] | inhibition [3] | nuclei count [3] [%] | fluorescence slope [4] | NADPH fluorescence slope [5] | fluorescence slope [6] | inhibition [7] | inhibition [8] |
| --- | --- | --- | --- | --- | --- | --- | --- | --- | --- | --- | --- |
| Cc1cc2nc3c(nc2cc1C)C1(C(=O)O)CCC3(C)C1(C)C (stereo not drawn) | 376 | -12.3% (inactive) | -4.4% (inactive) | 95 | -109% (inactive) | 101 | -0.547 (inactive) | -0.000111 (inactive) | 0.00318 (inactive) | 13.5% (inactive) | 15.6% (inactive) |
| Cc1cc2ncn(C(=O)N3CCOCC3)c2cc1C | 309 | -2.5% (inactive) | 27.9% (inactive) | 97.2 | -61.7% (inactive) | 122 | -0.572 (inactive) | -3.6e-05 (inactive) | 0.00619 (inactive) | 4.38% (inactive) | 3.06% (inactive) |
| Nc1nonc1C(=O)NCCNCc1cc(Br)ccc1OCc1ccccc1F | 422 | -2.4% (inactive) | 18.5% (inactive) | 89.6 | -4.2% (inactive) | 123 | -0.574 (inactive) | -3.2e-05 (inactive) | 0.00396 (inactive) | -2.45% (inactive) | -30.4% (inactive) |
| O=C(Nc1ccccc1)c1cccnc1N1CCOCC1 | 590 | -11.1% (inactive) | -5.4% (inactive) | 110 | -36.4% (inactive) | 84.1 | -0.449 (inactive) | -0.000339 (inactive) | 0.00425 (inactive) | 4.9% (inactive) | 19.1% (inactive) |
| O=C(CCCN1C(=O)c2ccccc2C1=O)Oc1ccc(F)cc1 | 735 | -11.6% (inactive) | -0.5% (inactive) | 106 | 17.3% (inactive) | 96.8 | -0.512 (inactive) | 1.4e-05 (inactive) | 0.00485 (inactive) | 12.5% (inactive) | 18.6% (inactive) |
| CCOc1ccc(C(=O)Nc2cc(C)on2)cc1OCC | 372 | -2.3% (inactive) | -2.8% (inactive) | 110 | -61.3% (inactive) | 108 | -0.437 (inactive) | -5.8e-05 (inactive) | 0.00551 (inactive) | 11.5% (inactive) | 7.31% (inactive) |
| O=C(CN1C(=O)NC(Cc2ccccc2)C1=O)Nc1ccccc1 (stereo not drawn) | 436 | 0% (inactive) | 8.9% (inactive) | 59.4 | -32.2% (inactive) | 111 | -0.594 (inactive) | -5.2e-06 (inactive) | 0.00658 (inactive) | -15.9% (inactive) | -20.9% (inactive) |
| CCC1(C)Cc2c(C#N)c(N)n(-c3ccccc3)c(=O)c2CO1 (stereo not drawn) | 531 | -8.6% (inactive) | 13.9% (inactive) | 100 | -59.9% (inactive) | 93.4 | -0.622 (inactive) | 6.4e-05 (inactive) | 0.00509 (inactive) | -3.47% (inactive) | 5.33% (inactive) |
| COCCCn1c2nc3ccccc3nc2c2c(=O)n(-c3ccccc3OC)cnc21 | 334 | 6.3% (inactive) | -5.4% (inactive) | 98.2 | 16.9% (inactive) | 102 | -0.457 (inactive) | 4.9e-05 (inactive) | 0.0045 (inactive) | -1.7% (inactive) | -9.3% (inactive) |
| CCn1c(C(=O)OC)cc2c1ccn2-c1ccc(F)cc1 | 648 | -2.6% (inactive) | 25% (inactive) | 99.6 | -86.1% (inactive) | 105 | -0.61 (inactive) | -2e-05 (inactive) | 0.00586 (inactive) | -52.7% (inactive) | -96.4% (inactive) |
| CCC(C)OC(=O)C1=C(C)NC2=C(C(=O)C(C(=O)OC)C(C)C2)C1c1ccc(N(C)C)cc1 (stereo not drawn) | 280 | -2.4% (inactive) | 12.6% (inactive) | 104 | -8.6% (inactive) | 115 | -0.579 (inactive) | 2.1e-05 (inactive) | 0.00551 (inactive) | 14.7% (inactive) | 25.6% (inactive) |
| O=C1CN(C(=O)CN2CCCC2)C(c2ccccc2)c2cc(Br)ccc2N1 (stereo not drawn) | 393 | -1.2% (inactive) | -15.4% (inactive) | 83.1 | -23.4% (inactive) | 123 | -0.512 (inactive) | -6.6e-05 (inactive) | 0.00427 (inactive) | -0.203% (inactive) | 21.9% (inactive) |
| CCCCN(CC)S(=O)(=O)c1ccc2c(c1)CCCN2C(C)=O | 490 | 2.9% (inactive) | 17.1% (inactive) | 111 | -88.5% (inactive) | 103 | -0.545 (inactive) | -2.8e-05 (inactive) | 0.0053 (inactive) | 0.955% (inactive) | 6.93% (inactive) |
| CCn1cnc2cc(NCc3cccc(OC)c3O)ccc21 | 322 | -2.8% (inactive) | -3.1% (inactive) | 94.7 | -18.2% (inactive) | 88 | -0.437 (inactive) | -4.8e-05 (inactive) | 0.00434 (inactive) | -3.88% (inactive) | -26.2% (inactive) |
| CN1CCN(C(=O)CCC(=O)c2ccc(F)cc2)CC1 | 478 | 3.9% (inactive) | -7.4% (inactive) | 122 | -2.6% (inactive) | 97.1 | -0.444 (inactive) | 5.6e-05 (inactive) | 0.00581 (inactive) | 5.42% (inactive) | 11.9% (inactive) |
| COc1ccc(CN2C(=O)c3ccccc3C2C(=O)NC2CCCC2)c(OC)c1 (stereo not drawn) | 671 | -4.8% (inactive) | 8.3% (inactive) | 87.1 | -53.3% (inactive) | 112 | -0.443 (inactive) | -4.9e-05 (inactive) | 0.00535 (inactive) | 14.9% (inactive) | 9.49% (inactive) |
| Cc1ccc(-c2cc(C(F)F)nc(N3CCC(C)CC3)n2)cc1 | 653 | -35.4% (inactive) | -11.6% (inactive) | 102 | -81.9% (inactive) | 117 | -0.432 (inactive) | -1.2e-05 (inactive) | 0.00777 (inactive) | 4.72% (inactive) | -1.99% (inactive) |
| Cc1cccc2cc(CN(Cc3nnnn3Cc3ccccc3)C3CCCC3)c(=O)[nH]c12 | 561 | -9% (inactive) | -39.5% (inactive) | 76.4 | -35.7% (inactive) | 111 | -0.483 (inactive) | -0.00011 (inactive) | 0.00509 (inactive) | 14.3% (inactive) | 15% (inactive) |
| COc1ccccc1C1C(C(C)=O)=C(O)C(=O)N1CCc1ccccc1 (stereo not drawn) | 373 | 9.5% (inactive) | -6.3% (inactive) | 105 | -33.5% (inactive) | 103 | -0.549 (inactive) | -3.7e-05 (inactive) | 0.00483 (inactive) | 10.7% (inactive) | 18.1% (inactive) |
| O=C(CSc1nc(C2CCCCC2)n(-c2ccccc2)n1)NCCN1C(=O)CSC1=O | 382 | -5.9% (inactive) | 8% (inactive) | 112 | -13.3% (inactive) | 140 | -0.572 (inactive) | -4.9e-05 (inactive) | 0.00728 (inactive) | 15.1% (inactive) | 23.3% (inactive) |
| CCOC(=O)c1ccc(NS(=O)(=O)c2ccc(SC)cc2)cc1 | 643 | -9% (inactive) | 4.8% (inactive) | 89 | -21.6% (inactive) | 88.3 | -0.48 (inactive) | -4.9e-05 (inactive) | 0.00382 (inactive) | 13.8% (inactive) | 16.1% (inactive) |
| O=C(O)C1CC(=O)N(c2ccc(OCc3ccccc3Cl)cc2)C1 (stereo not drawn) | 339 | -2.2% (inactive) | 12.7% (inactive) | 97.1 | -95.2% (inactive) | 94.8 | -0.644 (inactive) | 4e-05 (inactive) | 0.0043 (inactive) | 18.4% (inactive) | 23.2% (inactive) |
| CCOC(=O)CSc1nnc(-c2ccc(S(=O)(=O)N3CCOCC3)cc2)n1-c1ccccc1 | 193 | -21.3% (inactive) | -7.9% (inactive) | 88.6 | -19.3% (inactive) | 94.3 | -0.486 (inactive) | -3.1e-05 (inactive) | 0.00502 (inactive) | 10.2% (inactive) | 17.7% (inactive) |
| COc1cc(C)nc(OCCNC(=O)COc2ccc(Cl)cc2C)n1 | 705 | 23.3% (active) | -16% (inactive) | 109 | -53.9% (inactive) | 123 | -0.499 (inactive) | 0.00012 (inactive) | 0.00677 (inactive) | -3.41% (inactive) | -6.37% (inactive) |
| Cc1nn(Cc2ccccc2Cl)c(C)c1NC(=O)C1C2CCC(O2)C1C(=O)O (stereo not drawn) | 625 | 7.7% (inactive) | 0.3% (inactive) | 101 | 16.3% (inactive) | 96.3 | -0.494 (inactive) | -3.1e-05 (inactive) | 0.00475 (inactive) | -10.5% (inactive) | -23.8% (inactive) |
| O=C(Nc1cccc(NC(=O)c2cccnc2)c1)c1cccnc1 | 515 | -3.3% (inactive) | -15.9% (inactive) | 96.4 | 2.1% (inactive) | 103 | -0.271 (inactive) | -1.6e-05 (inactive) | 0.0055 (inactive) | 15.2% (inactive) | 11% (inactive) |
| O=c1ccn(Cc2ccccc2Cl)cc1 | 440 | 3% (inactive) | 1.3% (inactive) | 102 | 0.1% (inactive) | 131 | -0.426 (inactive) | -4e-05 (inactive) | 0.00507 (inactive) | 15.6% (inactive) | 14.2% (inactive) |
| COc1ccc(-c2cn3c(C)c(C(=O)Nc4cc(NC(C)=O)ccc4OC)sc3n2)cc1 | 693 | 7.3% (inactive) | -40.3% (inactive) | 59 | -116% (inactive) | 118 | -0.166 (inactive) | -6.9e-06 (inactive) | 0.00656 (inactive) | 42.7% (inactive) | 26.4% (inactive) |
